Results collected from several papers.
Compare with care: the assays were run in different laboratories.
Target: Death-associated protein kinase 2 (DAPK2, Homo sapiens, UniProt Q9UIK4)

CC(C)(C)c1nc(-c2cccc(NS(=O)(=O)c3c(F)cccc3F)c2F)c(-c2ccnc(N)n2)s1  remaining activity (enzyme activity, inhibitor, radiometric; 1 µM): 92%
O=C1NC(=O)c2cc(Nc3ccc(F)cc3)c(Nc3ccc(F)cc3)cc21  remaining signal (cell-free assay; 0.5 µM): 96.7%
CCN(CC)c1ccc(C2=NNC(=O)CC2C)cc1[N+](=O)[O-] (stereo not shown)  remaining activity (enzyme activity, inhibitor; 10 µM): 99%
CCCS(=O)(=O)Nc1ccc(F)c(C(=O)c2c[nH]c3ncc(-c4ccc(Cl)cc4)cc23)c1F  inhibition (enzyme activity, inhibitor; 1 µM): < 10%
O=C1Nc2ccc(Cl)cc2C1=Cc1cc(Cl)c(O)c(Cl)c1  remaining signal (cell-free assay; 0.5 µM): 135%
CO[C@@H](C)c1c(Nc2ccc([C@@H](N(C)C(=O)C3CCS(=O)(=O)CC3)C(F)(F)F)cc2)cnc2cc(Cl)nn12  remaining binding (binding, competition with immobilised ligand; 1 µM): 41%
CC(C)(O)[C@H]1CC[C@H](Nc2ccc3ncc(-c4cccc(C(F)(F)F)c4)n3n2)CC1  remaining activity (enzyme activity, inhibitor; 1 µM): 107%
COc1ccc2c(c1)O[C@@H](c1ccc(OC)c(OC)c1)C[C@H]2NC(=O)C1(c2ccc3c(c2)OC(F)(F)O3)CC1  remaining binding (cell-free assay, competition with immobilised ligand; 1 µM): 98%
Cc1ccc(NC(=O)c2ccc(C)c(C(F)(F)F)c2)cc1C#Cc1nn(C2CCC(O)CC2)c2ncnc(N)c12 (stereo not shown)  remaining signal (cell-free assay; 10 µM): 95%
CN(C)C(=O)Cn1cc(-c2nc([C@@](C)(c3ccc(-c4cnc(N)nc4)cc3)C3CC3)no2)cn1  remaining binding (cell-free assay, competition with immobilised ligand; 1 µM): 100%
CNC(=O)c1cc(Oc2ccc(NC(=O)Nc3ccc(Cl)c(C(F)(F)F)c3)cc2)ccn1  inhibition (enzyme activity, inhibitor; 10 µM): 6%
CN1CC(Oc2cnc(C#N)cc2-c2ccn3nc(NC(=O)C4CC4)cc3c2)C1  inhibition (enzyme activity, inhibitor; 1 µM): 0%
Cc1ccc(Nc2nccc(N(C)c3ccc4c(C)n(C)nc4c3)n2)cc1S(N)(=O)=O  inhibition (enzyme activity, inhibitor; 10 µM): -4%
C[C@@H]1CN(c2cc(-c3nn(C)c4ccc(OC5(C)CC5)cc34)ncn2)C[C@H](C)O1  remaining binding (cell-free assay, competition with immobilised ligand; 1 µM): 89%
CCN(CC)CCNC(=O)c1c(C)[nH]c(/C=C2\C(=O)Nc3ccc(F)cc32)c1C  inhibition (enzyme activity, inhibitor; 0.3 µM): 30%
N[C@H]1CCN(c2nccc(-c3cnn4ncccc34)n2)C1  remaining binding (binding; 1 µM): 98%
